Active and inactive are the calls of the source. The rule behind the calls is not given here.
What was measured:
[1] = Prodrug release in human HT-29 cells assessed as increase in NO level by measuring induction of P-glycoprotein nitration in plasma membrane at 5 uM incubated for 24 hrs by western blot analysis; format: cell membranes, Cell membrane; details: ht-29, 24 h
Outline: (§1)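 Cells 24 h with 5 µmol/L compound. Plasma-membrane proteins isolated by surface biotinylation, 50 µg run on SDS-PAGE, probed for Pgp with pancadherin loading control; nitration detected by Western blot, peroxidase secondary and chemiluminescence. Representative of three experiments.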

HT-29 [2] = assay: Induction of apoptosis in human HT29 cells assessed as activation of caspase 9 using LEHD-AMC substrate at 5 uM incubated for 24 hrs by fluorescence based assay; format: functional, cell-based
Outline: (§2)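 Cells 24 h in 5 µmol/L compound or fresh medium, lysed in HEPES/KOH buffer pH 7.5. 20 µg lysate incubated 1 h at 37°C with 20 µmol/L LEHD-AMC (caspase 9) or DEVD-AMC (caspase 3) in HEPES/CHAPS/sucrose/DTT buffer pH 7.5. Stopped with ice-cold 0.1% TCA; AMC fluorescence ex 380/em 460 nm, converted to nmol AMC/µg protein via AMC standards. Triplicate.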

[3] = Prodrug release in doxorubicin-resistant human HT-29 cells assessed as increase in NO level by measuring nitrite release at 5 uM incubated for 24 hrs by spectrophotometric analysis; format: ADME, cell-based; details: ht-29, 24 h
Outline: (§3)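 After 24 h culture with 5 µmol/L compound, medium mixed 1:1 with Griess reagent, 10 min 37°C in dark, absorbance 540 nm. Cell-free blank subtracted; nitrite expressed as nmol/mg cell protein. HT29/dx maintained in 200 nmol/L DOXO. Triplicate, mean ± SD (n = 3).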

HT-29 [4] = assay: Induction of apoptosis in doxorubicin-resistant human HT29 cells assessed as activation of caspase 3 using DEVD-AMC substrate at 5 uM incubated for 24 hrs by fluorescence based assay; format: functional, cell-based; outline: as §2
[5] = Prodrug release in human HT-29 cells assessed as increase in NO level by measuring induction of P-glycoprotein nitration in mitochondria at 5 uM incubated for 24 hrs by western blot analysis; details: ht-29, 24 h
Outline: (§4)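 Cells 24 h with 5 µmol/L compound. Mitochondrial extracts, 10 µg protein, run on SDS-PAGE and probed for Pgp, porin as loading control; nitration detected by Western blot with peroxidase secondary and chemiluminescence. Representative of three experiments.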

HT-29 [6] = assay: Induction of apoptosis in doxorubicin-resistant human HT29 cells assessed as activation of caspase 9 using LEHD-AMC substrate at 5 uM incubated for 24 hrs by fluorescence based assay; format: functional, cell-based; outline: as §2
[7] = Prodrug release in doxorubicin-resistant human HT-29 cells assessed as increase in NO level by measuring induction of P-glycoprotein nitration in plasma membrane at 5 uM incubated for 24 hrs by western blot analysis; format: cell membranes, Cell membrane; details: ht-29, 24 h; outline: as §1
[8] = Stability of the compound assessed as human serum esterase-mediated compound hydrolysis by measuring half life at 100 uM by RP-HPLC analysis; format: ADME, cell-free
Outline: (§5)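 Compound from 10 mM DMSO stock added to human male AB serum preheated to 37 °C, 100 µM final, incubated at 37 ± 0.5 °C. Aliquots deproteinized with acetonitrile/0.1% HCOOH, centrifuged, filtered. Parent and degradation products quantified by RP-HPLC (234 and 480 nm) against 1–100 µM calibration. At least triplicate.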

[9] = Prodrug release in human HT-29 cells assessed as increase in NO level by measuring plasma membrane associated MRP1/BCRP nitration mediated drug uptake at 5 uM incubated for 24 hrs by spectrofluorometric analysis; format: ADME, cell membranes; details: ht-29, 24 h
Outline: (§6)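 Cells 24 h with 5 µmol/L compound; DOXO in whole-cell lysates measured fluorimetrically (ex 475/em 553 nm), cell-free blank subtracted, converted to nmol DOXO/mg protein by calibration curve. Triplicate, mean ± SD.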

[10] = Prodrug release in human HT-29 cells assessed as increase in NO level by measuring nitrite release at 5 uM incubated for 24 hrs by spectrophotometric analysis; format: ADME, cell-based; details: ht-29, 24 h; outline: as §3
[11] = Prodrug release in doxrubicin-resistant human HT-29 cells assessed as increase in NO level by measuring induction of P-glycoprotein nitration in mitochondria at 5 uM incubated for 24 hrs by western blot analysis; details: ht-29, 24 h; outline: as §4
[12] = Prodrug release in doxorubicin-resistant human HT-29 cells assessed as increase in NO level by measuring plasma membrane associated MRP1/BCRP nitration mediated drug uptake at 5 uM incubated for 24 hrs by spectrofluorometric analysis; format: ADME, cell membranes; details: ht-29, 24 h; outline: as §6
HT-29 [13] = assay: Induction of apoptosis in human HT29 cells assessed as activation of caspase 3 using DEVD-AMC substrate at 5 uM incubated for 24 hrs by fluorescence based assay; format: functional, cell-based; outline: as §2
HT-29 [14] = assay: Upregulation of iNOS protein expression in human HT-29 cells; format: functional, cell-based
Outline: (§7)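 HT29 and HT29/dx cells incubated 24 h with compound or fresh medium; lysed in MLB buffer pH 7.5, sonicated, centrifuged 13,000 x g 10 min 4°C; iNOS detected in whole-cell lysate by Western blotting.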

[15] = Prodrug release in doxorubicin-resistant human HT-29 cells assessed as increase in NO level by measuring mitochondria associated MRP1/BCRP nitration mediated drug uptake at 5 uM incubated for 24 hrs by spectrofluorometric analysis; format: ADME; details: ht-29, 24 h
Outline: (§8)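 Cells 24 h with 5 µmol/L compound; mitochondrial fractions isolated (porin check by immunoblot), DOXO measured fluorimetrically (ex 475/em 553 nm) with blank subtraction and calibration curve; expressed as nmol DOXO/mg mitochondrial protein. Triplicate, mean ± SD.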

H9c2 = assay: Cardiotoxicity against rat H9c2 cells assessed as LDH release at 5 uM incubated for 24 hrs; format: toxicity, cell-based; details: h9c2, 24 h
Outline: (§9)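 Extracellular medium spun 12,000 × g 5 min; cells detached, sonicated in 82.3 mmol/L triethanolamine phosphate-HCl pH 7.6. LDH activity read in medium and lysate at 340 nm over 6 min, as µmol NADH oxidized/min/dish; extracellular LDH given as % of total dish activity. Compounds from DMSO stock, 5 µM final, 1% DMSO; controls 1% DMSO. Triplicate, mean ± SD.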

[16] = Prodrug release in human HT-29 cells assessed as increase in NO level by measuring mitochondria associated MRP1/BCRP nitration mediated drug uptake at 5 uM incubated for 24 hrs by spectrofluorometric analysis; format: ADME; details: ht-29, 24 h; outline: as §8
HT-29 [17] = assay: Upregulation of iNOS protein expression in doxorubicin-resistant human HT-29 cells; format: functional, cell-based; outline: as §7
[18] = Stability of the compound assessed as human serum esterase-mediated compound hydrolysis by measuring parent compound remaining at 100 uM measured after 24 hrs by RP-HPLC analysis; format: ADME, cell-free; details: read-out: Stabilty; outline: as §5
HT-29 [19] = assay: Cytotoxicity against doxorubicin-resistant human HT-29 cells assessed as LDH release at 5 uM incubated for 24 hrs; format: functional, cell-based; outline: as §9
HT-29 [20] = assay: Cytotoxicity against human HT-29 cells assessed as LDH release at 5 uM incubated for 24 hrs; format: functional, cell-based; outline: as §9

SMILES | Activity [1] | Activity (HT-29 [2]) | Drug metabolism [3] | Activity (HT-29 [4]) | Activity [5] | Activity (HT-29 [6]) | Activity [7] | half-life at 100 µM [8] [min] | Drug uptake [9] | Drug metabolism [10] | Activity [11] | Drug uptake [12] | Activity (HT-29 [13]) | Activity (HT-29 [14]) | Activity (H9c2) | Activity (HT-29 [17]) | further results
COc1cccc2c1C(=O)c1c(O)c3c(c(O)c1C2=O)C[C@@](O)(C(=O)COC(=O)c1ccc(CCCO[N+](=O)[O-])cc1)C[C@@H]3O[C@H]1C[C@H](N)[C@H](O)[C@H](C)O1.Cl | Not Active | inactive | Metabolite_Detected | inactive | Not Active | inactive | Not Active | 1480 | Active | Metabolite_Detected | Not Active | Active | inactive | – | – | – | –
COc1cccc2c1C(=O)c1c(O)c3c(c(O)c1C2=O)C[C@@](O)(C(=O)COC(=O)c1ccc(C(=O)OCO/N=[N+](\[O-])N2CCCC2)cc1)C[C@@H]3O[C@H]1C[C@H](N)[C@H](O)[C@H](C)O1.Cl | – | inactive | Metabolite_Detected | inactive | Not Active | inactive | – | 168 | Not Active | Metabolite_Detected | Not Active | – | inactive | – | – | – | Activity [12]: Not Active
COc1cccc2c1C(=O)c1c(O)c3c(c(O)c1C2=O)C[C@@](O)(C(=O)COC(=O)c1ccc(OCC(CO[N+](=O)[O-])O[N+](=O)[O-])cc1)C[C@@H]3O[C@H]1C[C@H](N)[C@H](O)[C@H](C)O1.Cl (stereo partly drawn) | Not Active | inactive | Metabolite_Detected | inactive | Not Active | inactive | Not Active | 2080 | Active | Metabolite_Detected | Not Active | Active | inactive | – | – | – | –
COc1cccc2c1C(=O)c1c(O)c3c(c(O)c1C2=O)C[C@@](O)(C(=O)COC(=O)c1ccc(OCCCO[N+](=O)[O-])cc1)C[C@@H]3O[C@H]1C[C@H](N)[C@H](O)[C@H](C)O1.Cl | Not Active | inactive | Metabolite_Detected | inactive | Not Active | inactive | Not Active | 1600 | Active | Metabolite_Detected | Not Active | Active | inactive | – | – | – | –
COc1cccc2c1C(=O)c1c(O)c3c(c(O)c1C2=O)C[C@@](O)(C(=O)COC(=O)CCCC(CO[N+](=O)[O-])O[N+](=O)[O-])C[C@@H]3O[C@H]1C[C@H](N)[C@H](O)[C@H](C)O1.Cl (stereo partly drawn) | – | inactive | Metabolite_Detected | inactive | – | inactive | – | 360 | – | Metabolite_Detected | – | – | inactive | – | – | – | –
COc1cccc2c1C(=O)c1c(O)c3c(c(O)c1C2=O)C[C@@](O)(C(=O)CO)C[C@@H]3O[C@H]1C[C@H](N)[C@H](O)[C@H](C)O1 [DOXORUBICIN] | Not Active | – | – | – | – | – | – | – | Active | Metabolite_Detected | – | Not Active | – | Active | Toxic | inactive | Drug uptake [15]: Not Active; Drug uptake [16]: Active
COc1cccc2c1C(=O)c1c(O)c3c(c(O)c1C2=O)C[C@@](O)(C(=O)COC(=O)c1ccc(Oc2no[n+]([O-])c2S(=O)(=O)c2ccccc2)cc1)C[C@@H]3O[C@H]1C[C@H](N)[C@H](O)[C@H](C)O1.Cl | – | Active | Metabolite_Detected | Active | – | Active | – | > 1440 | – | Metabolite_Detected | – | – | Active | Active | Non-Toxic | Active | remaining at 24 h, 100 µM [18]: 73.5%; Activity (HT-29 [19]): Active; Activity (HT-29 [20]): Active
COc1cccc2c1C(=O)c1c(O)c3c(c(O)c1C2=O)C[C@@](O)(C(=O)COC(=O)CCCCCO[N+](=O)[O-])C[C@@H]3O[C@H]1C[C@H](N)[C@H](O)[C@H](C)O1.Cl | – | – | Metabolite_Detected | – | – | – | Not Active | 294 | Active | Metabolite_Detected | – | Active | – | – | – | – | –
COc1cccc2c1C(=O)c1c(O)c3c(c(O)c1C2=O)C[C@@](O)(C(=O)COC(=O)c1ccc(CC(CO[N+](=O)[O-])O[N+](=O)[O-])cc1)C[C@@H]3O[C@H]1C[C@H](N)[C@H](O)[C@H](C)O1 (stereo partly drawn) | Not Active | Active | Metabolite_Detected | Active | – | Active | Not Active | 960 | Active | Metabolite_Detected | – | Active | Active | Active | Non-Toxic | Active | Activity (HT-29 [19]): Active; Drug uptake [15]: Active; Activity (HT-29 [20]): Active; Drug uptake [16]: Active

— ChEMBL document CHEMBL4715702, “Overcoming multidrug resistance by targeting mitochondria with NO-donating doxorubicins” (Bioorg Med Chem, 2016)
